What was measured:
Type in all cases: functional
[1] = tested on: Rattus norvegicus; experiment: Antiimplantation activity as minimum effective dose after oral administration.; settings: read-out: MED
How it was run: (§1)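 Colony-bred adult female rats (150–170 g) were dosed orally with the compound as a gum acacia suspension on days 1–7 postcoitum, five to seven animals per group. Implants were counted by laparotomy on day 10 of pregnancy. The value is the minimum dose at which implants were totally absent from both uterine horns.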

[2] = tested on: Rattus norvegicus; experiment: Antiimplantation activity as minimum effective dose after subcutaneous administration.; settings: sc, read-out: MED
How it was run: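 Compound was given subcutaneously in 0.5 mL propylene glycol–saline (1:1, v/v) to colony-bred adult female rats (150–170 g) on days 1–7 postcoitum, five to seven animals per group. Laparotomy on day 10 of pregnancy counted implants. The minimum dose giving total absence of implants in both uterine horns was recorded.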

[3] = tested on: Rattus norvegicus; experiment: Antiimplantation activity as minimum effective dose after peroral administration.; settings: po, read-out: MED; how it was run: as §1
[4] = tested on: Rattus norvegicus; experiment: Antiimplantation activity as minimum effective dose after oral administration; settings: read-out: MED; how it was run: as §1
[5] = tested on: Rattus norvegicus; experiment: Antiimplantation activity was measured as minimum effective dose after oral administration.; settings: read-out: MED; how it was run: as §1

Compound | minimal effective dose [2] | minimal effective dose [3] | further results
C#C[C@]1(O)CCC(C2CCc3cc(O)ccc3C2)C1(C)C (stereo not given in full) | 0.025 mg/kg |  | minimal effective dose [1]: 0.75 mg/kg
C[C@]12CC[C@@H]3c4ccc(O)cc4CC[C@H]3[C@@H]1CC[C@@H]2O [ESTRADIOL] | 0.015 mg/kg |  | 
CC1(C)C(O)CCC1C1CCc2cc(O)ccc2C1 (stereo not given) | 0.01 mg/kg | 10 mg/kg | 
C#C[C@]1(O)CC[C@H]2[C@@H]3CCc4cc(O)ccc4[C@H]3CC[C@@]21C [ETHINYL ESTRADIOL] |  |  | minimal effective dose [4]: 0.15 mg/kg
COc1ccc2c(c1)CCC(C1CCC(O)C1(C)C)C2 (stereo not given) | 1.5 mg/kg | 10.5 mg/kg | 
C#C[C@]1(O)CCC(C2CCc3cc(OC)ccc3C2)C1(C)C (stereo not given in full) | 0.025 mg/kg |  | minimal effective dose [5]: 1 mg/kg

Reference: ChEMBL document CHEMBL1124259, “C-nor-9,11-secoestranes as modified estrogens and fertility regulation” (1988)
